UPR XBP1 act = activators of adaptive arm of unfolded protein response (XBP1); CHO-XBP1 luciferase reporter, IRE1-XBP1 UPR activation, luminescence; percent of tunicamycin response, DMSO as zero; activation, % at 20 µM; hit rate 0.33% among 330,000;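 active = versus positive control, 20 µM dose yields 30% or more activation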;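 note: 100% = tunicamycin at 10 µg/mL and 0% = DMSO only wells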
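Material: CHO-XBP1 cells stably carrying IRE1-XBP1-driven luciferase reporter / Amount: 1000 cells per well / Compound: 20 µM, 1% DMSO / Times: 6 h treatment, 37 °C / Detection: luciferase luminescence / Measure: % activation of reporter signal versus tunicamycin and DMSO controls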
Dynein cargo inh = dynein cargo transport inhibition | 3617.4 mouse cells, GR-EGFP nuclear translocation imaging; test concentration mostly 20 µM; stimulated with dexamethasone, 1 µM; active compounds read low | z-score, hits read low | hit rate 0.47% among 220,000;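 active = plate z-score of nuclear minus cytoplasmic receptor signal below a set negative limit, without overly bright fluorescence or cell loss, cut at about -3.5 in these data, passing the limit was not always enough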;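 note: z-score of nuclear minus cytoplasmic ring GR-EGFP intensity difference per well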
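Buffer or medium: tet-free, stripped-serum medium; Also added: dexamethasone, 1.0 µM final; Technique: high-content fluorescence imaging after fixation; Times: 48 h induction, 1 h compound, 30 min dex at 37 °C; Read-out: per-cell GR-EGFP intensity, nucleus versus surrounding cytoplasmic ring, well-averaged.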
UPR CHOP act = apoptotic UPR (CHOP) activation; hit rate 0.34% among 330,000; CHO-CHOP luciferase reporter, luminescence; percent of tunicamycin response over DMSO baseline; AID 449763; activation, % at 10 µM;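 active = at 10 µM dose, activation of 40% or more, normalized to positive control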;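 note: 100% = tunicamycin at 10 µg/mL and 0% = DMSO alone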
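Assay system: CHO cells with stable CHOP pathway luciferase reporter; Buffer or medium: F12 plus 10% serum; Times: 16-18 h cell attachment, then 6 h compound exposure, 37 °C; Signal: luciferase luminescence; Read-out basis: percent activation relative to tunicamycin control; Control set: tunicamycin high control, DMSO low control.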
CHOP inh = blocks CHOP induction under ER stress; hit rate 3.8% among 220,000; CHO-K1 CHOP-promoter luciferase, tunicamycin-induced, 15-18 h; inhibition, % at 10 µM; AID 2732;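 active = compounds that reduced the stress-induced luciferase reporter signal by more than about 70% of percent inhibition, limit read from the data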;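 note: 0% = tunicamycin plus vehicle and 100% = wells without tunicamycin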
Lmaj promast = inhibitors of Leishmania major promastigote growth; inhibition, % at 10 µM; AID 1063; Leishmania major promastigotes, resazurin fluorescence viability; hit rate 9% among 200,000; in the data active = inhibition above about 50%;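 note: promastigotes grown with compound for 44 hours at 28 °C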
T cruzi inh = blocks replication of Trypanosoma cruzi. hit rate 1.4% among 300,000. inhibition, % (test concentration not listed). T. cruzi beta-gal in NIH3T3, luminescence, 90 h;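 active = mean inhibition across valid replicates above about 55%, limit read from the data; inconclusive = mean below that limit but half or more replicates reach it; inactive = mean below it, under half of replicates reach it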;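 note: signal also drops with host cell toxicity which is not excluded here; 0% = plate median of DMSO wells and 100% = zero luminescence signal; higher percent means less beta-gal luminescence so fewer parasites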
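Incubation – ≥90 h infection period, 3 h prior cell attachment · System – NIH/3T3 fibroblasts plus reporter T. cruzi · Doses – compound pinned at 50 nL/well, DMSO · Read-out basis – percent inhibition of parasite-derived β-gal signal · Signal – luminescent β-galactosidase signal after 60 min lysis · Also added – 5000 T. cruzi trypomastigotes/well · Medium – Low-serum DMEM with 2% FBS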
CHOP UPR conf = apoptotic UPR (CHOP) activation, confirmed. shares compounds with UPR CHOP act. CHO-CHOP cells, CHOP-luciferase reporter luminescence; percent of tunicamycin response, DMSO as zero. activation, % at 10 µM. hit rate 64% among 1,000; in the data active = activation above about 33%;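 note: 0% = DMSO wells and 100% = tunicamycin 10 µg/mL wells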
Active calls of the source: *; ? = inconclusive; nt = no result given. The full list was thinned out, with hits kept by preference.

SMILES	UPR XBP1 act	Dynein cargo inh	UPR CHOP act	CHOP inh	Lmaj promast	T cruzi inh	CHOP UPR conf
Cc1ccc(C)c(-n2c3nc(=O)n(C)c(=O)c-3cc3ccccc32)c1	-3	-0.42	2	25	nt	42	nt
Cc1ccc(S(=O)(=O)Nc2cccc3cccnc23)c([N+](=O)[O-])c1	-4	nt	404*	nt	nt	15	743*
CN(C)CC/C=C1\c2ccccc2Sc2cc(F)c(Cl)cc21	13	nt	2	nt	nt	6	nt
O=C1C=C(Nc2ccc(F)cc2)c2ccccc2C1=O	2	nt	62*	nt	nt	nt	9
COc1ccc(N2CC(C(=O)Nc3cccnc3)CC2=O)cc1 (stereo unspecified)	2	nt	-1	nt	nt	-5	nt
Cc1ccc2[nH]cc(C(=O)CCl)c2c1	-6	-3	348*	47	81*	?	189*
[O-][n+]1c(/C=C/c2ccccc2)ccc2ccccc21	2	nt	127*	nt	nt	-14	-5
CN(C)S(=O)(=O)c1cccc(NC(=O)CSc2cccc3cccnc23)c1	-5	nt	162*	nt	nt	60*	246*
Cc1ccc(Cl)cc1NC(=O)NCc1cccnc1	-9	nt	4	nt	nt	-1	nt
Cc1cc(SCC(=O)N/N=C/c2ccc(O)c(O)c2)c(C)cc1Br	23	-0.72	57*	-2	72*	-44	20
Cc1ccc(C)c(-n2ccnc2SCC(=O)c2c(N)n(C3CC3)c(=O)[nH]c2=O)c1	0	nt	1	nt	nt	nt	nt
CCOc1ccc(NC(=O)CC2C(=O)N(c3ccccc3)C(=S)N2Cc2ccccn2)cc1 (stereo unspecified)	-1	0.13	6	13	9	13	nt
O=S(=O)(Nc1cccc2cccnc12)c1ccccc1	-9	nt	368*	nt	nt	11	58*
Cc1cc(C(=O)N/N=C/c2ccc3c(c2)OCO3)c2ccccc2n1	1	nt	0	nt	nt	nt	nt
c1ccc(-c2nc(N3CCCCCC3)c3ccccc3n2)nc1	0	0.099	82*	nt	101*	63*	31
CC(=O)Nc1ccc(NC(=O)C(C)Oc2ccccc2C(=O)NCc2ccccc2)cc1 (stereo unspecified)	-1	nt	1	nt	nt	nt	nt
COc1ccc(NS(=O)(=O)c2ccc3ccccc3c2)c2ncccc12	3	nt	137*	nt	nt	57*	418*
CCc1nnc2n1N=C(c1ccc(Br)cc1)CS2	0	nt	0	nt	nt	-3	nt
COc1ccccc1-c1cnn2c(NC3CCCC3)cc(C)nc12	1	nt	8	nt	nt	26	nt
CCOC(=O)C1C(c2ccccc2O)NC(=O)NC1(O)C(F)(F)F (stereo unspecified)	0	nt	-1	nt	nt	-13	nt
CCCCn1c(N)c(N(CC(C)C)C(=O)c2ccc(S(=O)(=O)N3CCC(C)CC3)cc2)c(=O)[nH]c1=O	5	nt	0	nt	nt	-2	nt
CN(C(=O)CSc1cc(C(=O)c2nccn2C)c2ccccc2n1)c1ccccc1	27	1.3	95*	-2	nt	5	94*
O=c1nc(Nc2cccc(Cl)c2)oc2cc(Cl)oc(=O)c12	-2	-3	41*	5	nt	-8	73*
COc1ccc(C(C(=O)NCc2ccc(F)cc2)N(C(=O)c2csnn2)C2CC2)cc1 (stereo unspecified)	-2	nt	-2	nt	nt	8	nt
CCc1nc(SCC(=O)Nc2ccc(F)cc2F)c2c(=O)n(C)c(=O)n(C)c2n1	-1	nt	2	nt	nt	-3	nt
COc1ccccc1CN1CCCC(C(=O)N2CCCCC2)C1 (stereo unspecified)	0	0.47	0	6	nt	4	nt
CN1CCN(CC(=O)N2N=C(c3cccs3)CC2c2ccco2)CC1 (stereo unspecified)	3	-0.44	0	-17	-6	-13	nt
O=[N+]([O-])/C=C\c1ccc(N2CCOCC2)cc1	-3	nt	52*	nt	nt	2	126*
